Reference: ChEMBL document CHEMBL1128261, “Synthesis and biological activity of thiazolylindolequinones, analogues of the natural product BE 10988” (J Med Chem, 1995)

Key:
[1] = Ratio of IC50 against V79 cells in the presence of air to that of nitrogen.; type: functional
SK-BR-3 = assay: The IC50 value was measured on human breast cancer cell line SK-BR-3.; type: functional, cell-based
Summary of the method: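 SKBr3 breast cancer cells were seeded at 10^4 cells/well for exponential growth over 4 days. Graded compound concentrations were added 2 h after plating (4 wells per concentration), with continuous exposure for 4 days and MTT growth readout. Each experiment was done at least twice, and IC50 was derived from the cumulative data.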

V79 [2] = assay: The IC50 value was measured on V79 cells in the presence of nitrogen using MTT assay.; type: functional, cell-based; conditions: Cricetulus griseus
Summary of the method: (§1)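 V79 Chinese hamster cells were exposed to drug under aerobic (air) or hypoxic (N2) conditions. After the drug was removed, cells proliferated for 3 days before MTT assay. IC50 is the concentration killing 50% of cells under the initial treatment condition.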

V79 [3] = assay: The IC50 value was measured on V79 cells in the presence of air using MTT assay.; type: functional, cell-based; conditions: Cricetulus griseus; summary of the method: as §1

| Structure (SMILES) | IC50 (SK-BR-3) [µM] | Ratio [1] | IC50 (V79 [2]) [µM] | IC50 (V79 [3]) [µM] |
| --- | --- | --- | --- | --- |
| Cc1csc(-c2cn(C)c3c2C(=O)C(=N)C=C3O)n1 | 0.73 | 1.7 | 6 | 10.3 |
| Cn1cc(-c2nc(C(N)=O)cs2)c2c1C(=O)C=C(N)C2=O | 8.7 | 1.2 | 5.1 | 6.2 |
| Cn1cc(-c2csc(C(N)=O)n2)c2c1C(=O)C=C(N)C2=O | 4.1 | 1.3 | 4.1 | 5.5 |
| O=C1c2c(O)ccc(O)c2C(=O)c2c(NCCNCCO)ccc(NCCNCCO)c21 [MITOXANTRONE] | 0.016 | – | – | – |

The next lines start with results.

| IC50 (SK-BR-3) [µM] | Structure (SMILES) | Ratio [1] | IC50 (V79 [2]) [µM] | IC50 (V79 [3]) [µM] |
| --- | --- | --- | --- | --- |
| 16.9 | CCOC(=O)c1nc(-c2cn(C)c3c2C(=O)C(OC)=CC3=O)cs1 | 0.64 | 60.9 | 38.7 |
| 4.8 | CCOC(=O)c1coc(-c2cn(C)c3c2C(=O)C(OC)=CC3=O)n1 | 1.1 | 46 | 51.7 |
| 27.8 | CCOC(=O)c1csc(-c2cn(C)c3c2C(=O)C(OC)=CC3=O)n1 | 1.2 | 345 | 423 |
| 1.4 | COC1=CC(=O)c2c(c(-c3nc(C)cs3)cn2C)C1=O | 1.5 | 47.7 | 72.9 |
